The nature of data set [1]: Metabolic stability in rat plasma assessed as compound remaining at 50 ug/mL after 30 mins by LC-MS/MS analysis. To be noted: read-out: Stability. The data set is classed as ADME, cell-free. The procedure, abridged:
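Prodrug at 50 μg/mL in rat plasma, incubated 30 min at 37 °C; samples analyzed immediately by LC-MS/MS, reported as percent of compound remaining.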

A short description of data set [2]: Stability of the compound in rat liver microsomes assessed as half life at 1 uM by LC/MS/MS analysis. It counts as ADME, Microsome. The procedure, abridged:
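Rat liver microsomes (0.5 mg/mL total protein) with 1.2 mM NADPH in 100 mM phosphate buffer pH 7.4; prodrug added from acetonitrile stock (100 μM) to final 1 μM. Kept at 37 °C, sampled 0, 15, 30, 60, 120 min. Stopped with two volumes cold acetonitrile plus internal standard, centrifuged, supernatant by LC-MS/MS. Mean of duplicate experiments.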

Data set [3] can be described thus: Stability of the compound in rat plasma assessed as half life at 1 uM by LC/MS/MS analysis. The data set is classed as ADME, cell-free. The gist of the method:
(§1)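 Prodrug added from acetonitrile stock (100 μM) to rat plasma or simulated gastric juice at final 1 μM. Held at 37 °C, sampled 0, 15, 30, 60, 120 min. Quenched with two volumes cold acetonitrile containing internal standard, centrifuged, supernatant analyzed by LC-MS/MS. Half-life as mean of duplicate experiments.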

The nature of data set [4]: Stability of the compound in simulated gastric juice assessed as half life at 1 uM by LC/MS/MS analysis. The data set is classed as physicochemical. The procedure, abridged: as §1

Each structure is given as a SMILES string.

We go through six compounds from ChEMBL document CHEMBL1817629, “Design, synthesis, bioconversion, and pharmacokinetics evaluation of new ester prodrugs of olmesartan” (Eur J Med Chem, 2011).

Consider `CCCc1nc(C(C)(C)O)c(C(=O)OC(C)OC(=O)c2ccccc2)n1Cc1ccc(-c2ccccc2-c2nnn[nH]2)cc1` (stereo not drawn), for which, in data set [1], the remaining at 0.5 h, 50 ug/mL was found to be 85.8%.

Regarding `CCCc1nc(C(C)(C)O)c(C(=O)OCOC(=O)C23CC4CC(CC(C4)C2)C3)n1Cc1ccc(-c2ccccc2-c2nnn[nH]2)cc1`, the half-life at 1 µM in data set [2] is 2.28 min; in data set [3] it was 10 min; in data set [4] it was 312 min. Moreover, the remaining at 0.5 h, 50 ug/mL in data set [1] is 79.8%.

Consider `CCCc1nc(C(C)(C)O)c(C(=O)OCc2c[nH]c(=O)[nH]c2=O)n1Cc1ccc(-c2ccccc2-c2nnn[nH]2)cc1`, for which the remaining at 0.5 h, 50 ug/mL in data set [1] was 96.3%.

As to `CCCCCCCCOC(=O)c1c(C(C)(C)O)nc(CCC)n1Cc1ccc(-c2ccccc2-c2nnn[nH]2)cc1`, the remaining at 0.5 h, 50 ug/mL in data set [1] worked out at 90.2%.

For the compound `CCCc1nc(C(C)(C)O)c(C(=O)OC(C)OC(=O)C2CCCCC2)n1Cc1ccc(-c2ccccc2-c2nnn[nH]2)cc1` (stereo not drawn), the half-life at 1 µM in data set [2] was 2.7 min; in data set [3], 9.68 min; in data set [4], 928 min.

As for `CCCc1nc(C(C)(C)O)c(C(=O)OCc2oc(=O)oc2C)n1Cc1ccc(-c2ccccc2-c2nnn[nH]2)cc1` [OLMESARTAN MEDOXOMIL], the half-life at 1 µM was 4.95 min in data set [2], 0.956 min in data set [3] and greater than 1000 min in data set [4].

A word on the half-life: it is how long it takes for the measured level to halve.
